Sampled rows, rich in hits. Any-hit rate of the full collection: about 2.3%.
MEKK2 WT-MEK5 = modulators of MEK5 binding to wildtype MEKK2, primary screen, biochemical, multiplex bead flow cytometry, Alexa488-MEK5. 1.1% of 290,000 active. binding response (% of control), % at 10 µM. Alexa488-MEK5 binding to MEKK2 WT; actives lie on both sides. AID 1531, 2009. Mitogen-activated protein kinase kinase kinase 2 (Homo sapiens), Q9Y2U5; in the data active = binding response below about 67% or above about 130%
MEKK2mut PB1 HTS = MEK5 binding signal on mutant MEKK2 PB1, primary screen, biochemical, multiplex bead flow cytometry, Alexa488-MEK5; AID 1530, 2009; Alexa488-MEK5 binding to MEKK2 mutant; 0.35% of 290,000 active; percent response, % at 10 µM; in the data active = percent response above about 24%, passing the limit was not always enough
MEKK3 PB1 HTS = modulators of MEKK3-MEK5 PB1 binding, primary screen, biochemical, wildtype MEKK3, multiplex bead flow cytometry, Alexa488-MEK5; Mitogen-activated protein kinase kinase kinase 3 (Homo sapiens), Q99759; 1.4% of 290,000 active; binding response (% of control), % at 10 µM; bead-based flow cytometry, Alexa488-MEK5 binding to MEKK3; actives lie on both sides; 0 = blocked by unlabeled MEK5, 100 = vehicle;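 active = binding response more than 3 SD above or below the average of its plate-row segment, actives on both sides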;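 note: Alexa488 bead fluorescence after subtracting the streptavidin-only scavenger bead signal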
Target sequence (Q99759 whole entry, looked up): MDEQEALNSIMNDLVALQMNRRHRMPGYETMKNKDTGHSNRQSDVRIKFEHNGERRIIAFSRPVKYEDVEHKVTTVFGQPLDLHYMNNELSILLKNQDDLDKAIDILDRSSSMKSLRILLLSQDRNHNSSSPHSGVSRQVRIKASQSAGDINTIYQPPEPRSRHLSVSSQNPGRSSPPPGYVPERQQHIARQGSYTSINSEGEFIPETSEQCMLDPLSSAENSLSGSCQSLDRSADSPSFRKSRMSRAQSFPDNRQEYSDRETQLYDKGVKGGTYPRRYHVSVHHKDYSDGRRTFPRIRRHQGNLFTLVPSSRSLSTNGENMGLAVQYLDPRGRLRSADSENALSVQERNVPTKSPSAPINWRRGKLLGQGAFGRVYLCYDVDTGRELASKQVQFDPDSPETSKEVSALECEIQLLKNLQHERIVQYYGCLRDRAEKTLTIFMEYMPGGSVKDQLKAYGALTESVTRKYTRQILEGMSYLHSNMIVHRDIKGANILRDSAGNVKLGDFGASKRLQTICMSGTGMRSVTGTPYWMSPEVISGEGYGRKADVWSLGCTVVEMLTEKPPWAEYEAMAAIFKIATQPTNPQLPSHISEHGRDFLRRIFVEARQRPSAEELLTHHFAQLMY
Arrestin-AP2 inh = inhibitors of beta-arrestin/AP2 binding, primary screen, biochemical, GPCR trafficking, flow cytometry; 0.31% of 340,000 active; inhibition, % at 10 µM; beta-arrestin 1 C-terminal peptide binding to AP2 beta2-adaptin appendage (human); FITC-arrestin peptide / GST-AP2 beads; AP2 beta2 appendage carries R879A mutation; AID 504490, 2011;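 active = inhibition above a set limit, near 3 SD of compounds lacking own fluorescence, cut at about 54% in these data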;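 note: plate controls were DMSO wells for no effect and 5 µM unlabelled arrestin peptide for full effect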
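System: GST-AP2 R879A bound to glutathione beads, E. coli-expressed. Also added: 50 nM FITC-arrestin peptide. Schedule: compound with beads 12 min RT, then probe 1 h RT. Signal: bead flow cytometry, FITC channel. Read-out basis: percent response.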
MEKK2wt confirm = modulators of MEK5 binding to wildtype MEKK2, confirmation, biochemical, single concentration, multiplex bead flow cytometry | 2.4% of 5,900 active | binding response (% of control), % at 10 µM | Alexa488-MEK5 binding to MEKK2 WT; actives lie on both sides | shares compounds with MEKK3 PB1 HTS | AID 1892, 2009; in the data active = binding response below about 16% or above about 210%; inactive = in between
MEKK2mut confirm = mutant MEKK2 PB1-MEK5 binding signal retest – biochemical, single concentration, multiplex bead flow cytometry, confirmation; shares compounds with MEKK3 PB1 HTS; Alexa488-MEK5 binding to MEKK2 mutant; percent response, % at 10 µM; 2% of 5,900 active; AID 1893, 2009; in the data active = percent response mostly above about 71%, no sharp cut-off; inactive = mostly below about 38%;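 note: higher means compound restores mutant binding toward wildtype level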
MEKK3 confirm = MEKK3 wild-type PB1 binding to MEK5, inhibitors, confirmation, biochemical, bead multiplex flow cytometry, single concentration, wildtype; shares compounds with MEKK3 PB1 HTS; Alexa488-MEK5 binding to MEKK3; hits give low values; binding response (% of control), % at 10 µM; 1.8% of 5,900 active;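 active = binding response below 72% of control, or above a set upper limit, though filed actives all read lower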;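 note: 100% = DMSO only wells and 0% = binding blocked by excess unlabeled MEK5; lower values mean stronger disruption of MEK5 binding to MEKK3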
Numbers without * were called inactive; . = no result shown; ! = not confirmed by another sample; [ ] = dose if it differs, or a comment.

SMILES	MEKK2 WT-MEK5	MEKK2mut PB1 HTS	MEKK3 PB1 HTS	Arrestin-AP2 inh	MEKK2wt confirm	MEKK2mut confirm	MEKK3 confirm
Cc1ccc(Oc2nccc(-c3ccc(Cl)cc3)n2)cc1	99.0	-1.0	104.0	44.6	.	.	.
Cc1c(C(=O)N2CCCCC2)c(S(=O)(=O)N(C)Cc2ccco2)c(C)n1C	102.0	3.0	102.0	-20.2	.	.	.
Cc1nn(-c2ccccc2)c(C)c1C(=O)N1CCN(S(=O)(=O)c2ccccc2)CC1	.	.	.	37.8	.	.	.
OCC1(CCOc2ccccc2)CCN(CC2=Cc3cc(Cl)ccc3OC2)CC1	153.0*	7.0	109.0	3.9	137.0	15.0	107.0
Cc1nn(Cc2cccc(C(=O)Nn3cc([N+](=O)[O-])cn3)c2)c(C)c1[N+](=O)[O-]	104.0	0.0	128.0*	1.0	96.0	-12.0	97.0
Cn1nc(-c2ccc(Cl)cc2)c2cc(C(=O)NCC3CCCO3)sc21 (configuration not stated)	106.0	2.0	102.0	11.9	.	.	.
Cc1[nH]c2ccccc2c1C(=O)CSC(=S)N1CCCCC1	96.0	-1.0	113.0	-6.8	.	.	.
NC(N)=N/N=C/c1c(Cl)cccc1Cl	51.0	-13.0	44.0*![inhibitor]	-3.0	102.0	-4.0	100.0
CC1(C)CC(=O)C([N+](=O)[O-])=C(NCCCC(=O)O)C1	97.0	-1.0	64.0*[inhibitor]	-4.2	98.0	-3.0	100.0
COc1cc(OC)c2ccc(=O)oc2c1C(CCN1CCCC(C)C1)c1ccc(N(C)C)cc1 (configuration not stated)	104.0	2.0	96.0	-3.3	.	.	.
CCOc1nc2c(c(-c3cccs3)c1C#N)Cc1ccccc1-2	91.0	-1.0	94.0	-5.2	.	.	.
CC1=C[C@@H](C)[C@@H](c2ccccc2)OC1=O	88.0	-6.0	78.0*[inhibitor]	0.8	102.0	14.0	105.0
CC(C)NC[C@@H](O)c1ccc(O)c(O)c1	101.0	-2.0	85.0	5.8	.	.	.
CCn1c(C)c(C2=CCN(S(=O)(=O)c3ccc(C)cc3)CC2)c2ccccc21	6.0*[inhibitor]	1.0	85.0	-5.9	104.0	5.0	103.0
Cc1ccc(CNC(=O)C2CCCN2C(=O)Nc2ccc(F)cc2)cc1 (configuration not stated)	101.0	5.0	93.0	-1.7	.	.	.
O=C1c2ccccc2C(=O)N1OCCOCCOCCBr	-2.0*[inhibitor]	-26.0	1.0*[inhibitor]	27.3	102.0	2.0	102.0
O=C(NCCCN1CCCC1)c1ccc(Cn2c(=S)[nH]c3ccc(Br)cc3c2=O)cc1	144.0*	25.0	105.0	.	119.0	7.0	97.0
COCCCN(C(=O)CCSc1ccc(F)cc1)c1c(N)n(Cc2ccccc2)c(=O)[nH]c1=O	.	.	.	33.0	.	.	.
O=C(CCCN1C(=O)c2cccc3cccc(c23)C1=O)N1CCN(c2ncccn2)CC1	94.0	-2.0	97.0	3.9	.	.	.
S=c1[nH]nc(-c2ccc(Cl)cc2)n1-c1ccc2c(c1)OCCO2	109.0	1.0	197.0*	10.7	1.0*[inhibitor]	-29.0	2.0*
Cc1cccc(NC2SC(=O)NC2=O)c1 (configuration not stated)	101.0	-4.0	105.0	12.3	.	.	.
CC1(OC(=O)C2CCCC2)C(=O)C=C2C=C(c3ccsc3)N(C3CCCCC3)C=C2C1=O (configuration not stated)	92.0	-7.0	80.0*[inhibitor]	25.5	90.0	-7.0	94.0
O=C(Cc1cccs1)N/N=C/C=C/c1ccccc1	104.0	0.0	129.0*	8.7	104.0	0.0	104.0
Cc1cc(N=Nc2ccc(C)c(N=Nc3cc(C)c(N)cc3N)c2)c(N)cc1N	76.0	-7.0	67.0*[inhibitor]	-0.5	89.0	10.0	70.0*
COc1ccc(C(CNC(=O)c2oc3cc(C)c(C)cc3c2C)N2CCCCC2)cc1 (configuration not stated)	127.0	8.0	95.0	3.6	.	.	.
SMILES	MEKK2 WT-MEK5	MEKK2mut PB1 HTS	MEKK3 PB1 HTS	Arrestin-AP2 inh	MEKK2wt confirm	MEKK2mut confirm	MEKK3 confirm
Cc1ccc(/C=N/NC(=O)c2cccs2)o1	110.0	1.0	128.0*	-0.2	104.0	8.0	103.0
NS(=O)(=O)c1ccc(CNC(=O)/C=C/c2cccc([N+](=O)[O-])c2)cc1	104.0	2.0	104.0	-6.7	.	.	.
CCn1cc(C(=O)NC2CCCCCC2)c(=O)c2ccc(C)nc21	107.0	1.0	104.0	3.4	.	.	.
O=C1CN(S(=O)(=O)c2cccc(Br)c2)CCN1	.	.	.	-0.6	.	.	.
COc1cccc(NC(=O)CN(c2cccc(C(F)(F)F)c2)S(C)(=O)=O)c1	81.0	-4.0	80.0*[inhibitor]	29.7	101.0	2.0	100.0
N#Cc1c(NC(=S)NC(=O)c2ccccc2)sc2c1CCCC2	98.0	-2.0	95.0	14.2	.	.	.
CCc1ccc(-c2cc(C)no2)cc1S(=O)(=O)N1CCC(C)CC1	96.0	-8.0	96.0	21.5	.	.	.
Cc1ccc2c(CC(=O)NC3CCCc4ccccc43)coc2c1 (configuration not stated)	109.0	0.0	147.0*	-8.0	107.0	8.0	102.0
COC(=O)C(Cc1c[nH]c2ccccc12)NC(=O)c1cccs1 (configuration not stated)	89.0	-15.0	92.0	-1.2	.	.	.
CCCCN(C(=O)CSc1nnc2ccccn12)c1c(N)n(Cc2ccccc2)c(=O)[nH]c1=O	106.0	0.0	128.0*	-12.3	108.0	7.0	102.0
CCOC(=O)CNC(=O)Nc1nnc(-c2ccc(OCC)cc2)o1	56.0	-11.0	48.0*[inhibitor]	13.3	97.0	-1.0	100.0
CCc1cc2ccccc2nc1SCC(=O)Nc1cc(C)on1	108.0	9.0	106.0	5.3	.	.	.

Screening results as filed in PubChem.
